Source: ChEMBL document CHEMBL3751813, “Nonpeptidic Amphiphilic Xanthone Derivatives: Structure-Activity Relationship and Membrane-Targeting Properties” (J Med Chem, 2016)
In brackets after ≈: the same amount, converted by molar mass. Activity calls are given as the source filed them. The rule behind the calls is not given here.

Tests used:
Staphylococcus aureus [1] = test: Antibacterial activity against clinical isolates of Staphylococcus aureus DM4001R after 24 hrs by […]; format: functional
Staphylococcus aureus [2] = test: Antibacterial activity against clinical isolates of methicillin-resistant Staphylococcus aureus DM9808R after 24 hrs by […]; format: functional
Staphylococcus aureus [3] = test: Antibacterial activity against clinical isolates of methicillin-resistant Staphylococcus aureus DM21455 after 24 hrs by […]; format: functional; conditions: DM21455, 24 h
Bacillus cereus = test: Antibacterial activity against clinical isolates of Bacillus cereus ATCC 11778 after 24 hrs by […]; format: functional; conditions: ATCC 11778, 24 h
[4] = Selectivity index, ratio of HC50 for hemolytic activity against New Zealand white rabbit RBC to MIC for clinical isolates of Staphylococcus aureus DM4001
Staphylococcus aureus [5] = test: Induction of membrane permeabilization in clinical isolates of Staphylococcus aureus DM4001 at 10 uM measured for 200 sec by SYTOX green influx assay; format: functional, organism-based
Summary of the method: (§1)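 Exponential-phase cells washed twice in 20 mM PBS pH 7 and adjusted to OD620 0.09. Given 3 µM SYTOX Green and kept in the dark until fluorescence was stable, then compound added. Fluorescence followed in a stirred cuvette at ex 504/em 523 nm. Melittin 10 µg/mL was the positive control. Run at least twice; one run reported.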

Staphylococcus aureus [6] = test: Induction of membrane disruption in clinical isolates of Staphylococcus aureus DM4001 assessed as membrane integrity incubated for 10 mins by live/dead baclight bacterial viability assay relative to control; format: functional; parameters: concentration or dose not given beside the values
Summary of the method: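 Exponential-phase cells washed in 0.9% saline, OD670 0.3, exposed to compound 10 min at room temperature. Pelleted, resuspended, then stained with SYTO 9 (10 µM) plus propidium iodide (60 µM) 15 min dark. Excitation 485 nm, emission 500–700 nm; green/red ratio converted to % damage using standards of 0–100% isopropanol-killed cells.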

[7] = Hemolytic activity against New Zealand white rabbit RBC after 1 hr by microplate reader analysis; format: ADME, cell-based, Oryctolagus cuniculus, Erythrocyte; conditions: rabbit red blood cells
Summary of the method: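 Rabbit RBCs spun from serum at 3,000 rpm for 10 min and washed twice in PBS. Mixed with compound in DMF at 4% v/v RBCs, 1 h at 37 °C. After centrifugation, hemoglobin in the supernatant read at 576 nm. 2% Triton X-100 was the positive control and 1% DMF the negative control.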

[8] = Membrane permeabilization activity assessed as release of calcein from DOPE/DOPG liposomes at lipid:compound ratio of 4 incubated for 30 mins by fluorescence assay; format: ADME; conditions: 0.5 h
Summary of the method: (§2)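 Freeze-thawed, extruded, then gel-filtered. Final lipid 50 µM with compound added from DMF (<0.2%). Fluorescence at ex 490/em 520 nm over 30 min; 0.1% Triton X-100 defined 100% lysis.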

[9] = Membrane permeabilization activity assessed as release of calcein from DOPC liposomes at lipid:compound ratio of 4 incubated for 30 mins by fluorescence assay; format: ADME; conditions: 0.5 h; summary of the method: as §2
[10] = Membrane permeabilization activity assessed as release of calcein from DOPE/DOPG liposomes at lipid:compound ratio of 8 incubated for 30 mins by fluorescence assay; format: ADME; conditions: 0.5 h; summary of the method: as §2
[11] = Membrane permeabilization activity assessed as release of calcein from DOPC liposomes at lipid:compound ratio of 8 incubated for 30 mins by fluorescence assay; format: ADME; conditions: 0.5 h; summary of the method: as §2
[12] = Membrane permeabilization activity assessed as release of calcein from DOPE/DOPG liposomes at lipid:compound ratio of => 16 incubated for 30 mins by fluorescence assay; format: ADME; conditions: 0.5 h; summary of the method: as §2
[13] = Membrane permeabilization activity assessed as release of calcein from DOPC liposomes at lipid:compound ratio of => 16 incubated for 30 mins by fluorescence assay; format: ADME; conditions: 0.5 h; summary of the method: as §2
[14] = Membrane permeabilization activity assessed as release of calcein from DOPE/DOPG large unilamellar vesicles at 0.125 to 0.5 compound:lipid ratio incubated for 30 mins by fluorescence assay; format: ADME; conditions: 0.5 h; summary of the method: as §2
Staphylococcus aureus [15] = test: Induction of membrane permeabilization in clinical isolates of Staphylococcus aureus DM4001 at 50 uM by SYTOX green uptake assay; format: functional; summary of the method: as §1
Staphylococcus aureus [16] = test: Induction of membrane permeabilization in clinical isolates of Staphylococcus aureus DM4001 assessed as ATP leakage at 50 uM incubated for 10 mins by firefly luciferase based luminometry analysis; format: functional
Summary of the method: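 Exponential-phase cells washed twice in 20 mM PBS pH 7 and set to OD620 0.3. Exposed 10 min at 37 °C, then spun at 4000 rpm for 5 min. Supernatant mixed with luciferase reagent (1 mM DTT, 0.5 mM D-luciferin, 1.25 µg/mL firefly luciferase). Luminescence read over 30 cycles.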

Row | SMILES | MIC (Staphylococcus aureus [1]) [µg/mL] | MIC (Staphylococcus aureus [2]) [µg/mL] | MIC (Staphylococcus aureus [3]) [µg/mL] | MIC (Bacillus cereus) [µg/mL] | Selectivity ratio [4] | Activity (Staphylococcus aureus [5]) | Activity (Staphylococcus aureus [6]) [%] | HC50 at 1 h [7] [µg/mL] | Activity [8] | Activity [9] | Activity [10] | Activity [11] | Activity [12] | Activity [13] | Activity [14] [%] | Activity (Staphylococcus aureus [15]) [cps] | Activity (Staphylococcus aureus [16]) [µM]
1 | CCN(CC)CCCCCCOc1cc2oc3cc(OCCCCCCN(CC)CC)c(OC)c(CC=C(C)C)c3c(=O)c2c(O)c1CC=C(C)C | 1.56 (≈ 2.16 µM) | 3.12 (≈ 4.33 µM) | 1.56 (≈ 2.16 µM) | 3.12 (≈ 4.33 µM) | 17 | Active | 45.1 |  |  |  |  |  |  |  |  |  | 
2 | COc1c(O)cc2oc3cc(O)c(CCC(C)C)c(O)c3c(=O)c2c1CCC(C)C | > 50 | > 50 | > 50 | > 50 |  |  |  | > 200 | Not Active | Not Active | Not Active | Not Active | Not Active | Not Active |  |  | 
3 | O=c1c2ccc(O)cc2oc2cc(O)cc(O)c12 | > 50 | > 50 | > 50 | > 50 |  |  |  | > 200 | Not Active | Not Active | Not Active | Not Active | Not Active | Not Active |  |  | 
4 | CCN(CC)CCCCCCCCCCCCOc1cc2oc3cc(OCCCCCCCCCCCCN(CC)CC)c(OC)c(CC=C(C)C)c3c(=O)c2c(O)c1CC=C(C)C | > 50 | > 50 | > 50 | > 50 |  | inactive | 99.9 | > 200 |  |  |  |  |  |  | 60 |  | 
5 | COc1c(OCCCCN2CC[C@H](N(C)C)C2)cc2oc3cc(OCCCCN4CC[C@H](N(C)C)C4)c(CC=C(C)C)c(O)c3c(=O)c2c1CC=C(C)C | 12.5 (≈ 16.7 µM) | 6.25 (≈ 8.37 µM) | 6.25 (≈ 8.37 µM) | 6.25 (≈ 8.37 µM) | 2.3 |  |  | 28.9 |  |  |  |  |  |  |  | 58191 | 7.962
6 | CCN(CC)CCCCCOc1cc2oc3cc(OCCCCCN(CC)CC)c(OC)c(CC=C(C)C)c3c(=O)c2c(O)c1CC=C(C)C | 1.56 (≈ 2.25 µM) | 1.56 (≈ 2.25 µM) | 0.78 (≈ 1.13 µM) | 6.25 (≈ 9.02 µM) | 9 | Active | 43 |  |  |  |  |  |  |  |  |  | 
7 | CCN(CC)CCCCCCCCOc1cc2oc3cc(OCCCCCCCCN(CC)CC)c(OC)c(CC=C(C)C)c3c(=O)c2c(O)c1CC=C(C)C | > 50 | > 50 | > 50 | > 50 |  | Active | 95.5 | 53.1 |  |  |  |  |  |  | > 70 |  | 
8 | CCCCN(CCCC)CCCCOc1cc2oc3cc(OCCCCN(CCCC)CCCC)c(OC)c(CC=C(C)C)c3c(=O)c2c(O)c1CC=C(C)C | > 50 | > 50 | > 50 | > 50 |  |  |  | > 200 |  |  |  |  |  |  |  | 1768 | 0.763
9 | COc1c(O)cc2oc3cc(O)c(CC=C(C)C)c(O)c3c(=O)c2c1CC=C(C)C [MANGOSTIN] | 2 (≈ 4.87 µM) |  |  |  | 4.5 |  |  |  |  | 33.6% | 16% | 14.1% | < 10% | < 10% |  |  | 
